In brackets after ≈: the same amount, converted by molar mass.
What was measured:
L1210 = test: Cytotoxicity against murine lymphoblastic leukemia cells (L1210).; assay type: functional, cell-based; settings: Mus musculus
Method in brief: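 Murine L1210 cells grown in Dulbecco's MEM with 10% fetal calf serum at 37 °C, 5% CO2. Cells seeded, then after 24 h compounds added in duplicate at various concentrations and incubated 24 h. Cells counted by Coulter counter. IC50 taken as the dose giving 50% growth inhibition, extrapolated from regression curves of non-toxic experimental points.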

[1] = biological target: DNA topoisomerase 2-beta (Homo sapiens) (UniProt Q02880); test: Inhibition of topoisomerase II; settings: Bos taurus
DNA topoisomerase 2-beta (Homo sapiens), sequence (Q02880 whole entry): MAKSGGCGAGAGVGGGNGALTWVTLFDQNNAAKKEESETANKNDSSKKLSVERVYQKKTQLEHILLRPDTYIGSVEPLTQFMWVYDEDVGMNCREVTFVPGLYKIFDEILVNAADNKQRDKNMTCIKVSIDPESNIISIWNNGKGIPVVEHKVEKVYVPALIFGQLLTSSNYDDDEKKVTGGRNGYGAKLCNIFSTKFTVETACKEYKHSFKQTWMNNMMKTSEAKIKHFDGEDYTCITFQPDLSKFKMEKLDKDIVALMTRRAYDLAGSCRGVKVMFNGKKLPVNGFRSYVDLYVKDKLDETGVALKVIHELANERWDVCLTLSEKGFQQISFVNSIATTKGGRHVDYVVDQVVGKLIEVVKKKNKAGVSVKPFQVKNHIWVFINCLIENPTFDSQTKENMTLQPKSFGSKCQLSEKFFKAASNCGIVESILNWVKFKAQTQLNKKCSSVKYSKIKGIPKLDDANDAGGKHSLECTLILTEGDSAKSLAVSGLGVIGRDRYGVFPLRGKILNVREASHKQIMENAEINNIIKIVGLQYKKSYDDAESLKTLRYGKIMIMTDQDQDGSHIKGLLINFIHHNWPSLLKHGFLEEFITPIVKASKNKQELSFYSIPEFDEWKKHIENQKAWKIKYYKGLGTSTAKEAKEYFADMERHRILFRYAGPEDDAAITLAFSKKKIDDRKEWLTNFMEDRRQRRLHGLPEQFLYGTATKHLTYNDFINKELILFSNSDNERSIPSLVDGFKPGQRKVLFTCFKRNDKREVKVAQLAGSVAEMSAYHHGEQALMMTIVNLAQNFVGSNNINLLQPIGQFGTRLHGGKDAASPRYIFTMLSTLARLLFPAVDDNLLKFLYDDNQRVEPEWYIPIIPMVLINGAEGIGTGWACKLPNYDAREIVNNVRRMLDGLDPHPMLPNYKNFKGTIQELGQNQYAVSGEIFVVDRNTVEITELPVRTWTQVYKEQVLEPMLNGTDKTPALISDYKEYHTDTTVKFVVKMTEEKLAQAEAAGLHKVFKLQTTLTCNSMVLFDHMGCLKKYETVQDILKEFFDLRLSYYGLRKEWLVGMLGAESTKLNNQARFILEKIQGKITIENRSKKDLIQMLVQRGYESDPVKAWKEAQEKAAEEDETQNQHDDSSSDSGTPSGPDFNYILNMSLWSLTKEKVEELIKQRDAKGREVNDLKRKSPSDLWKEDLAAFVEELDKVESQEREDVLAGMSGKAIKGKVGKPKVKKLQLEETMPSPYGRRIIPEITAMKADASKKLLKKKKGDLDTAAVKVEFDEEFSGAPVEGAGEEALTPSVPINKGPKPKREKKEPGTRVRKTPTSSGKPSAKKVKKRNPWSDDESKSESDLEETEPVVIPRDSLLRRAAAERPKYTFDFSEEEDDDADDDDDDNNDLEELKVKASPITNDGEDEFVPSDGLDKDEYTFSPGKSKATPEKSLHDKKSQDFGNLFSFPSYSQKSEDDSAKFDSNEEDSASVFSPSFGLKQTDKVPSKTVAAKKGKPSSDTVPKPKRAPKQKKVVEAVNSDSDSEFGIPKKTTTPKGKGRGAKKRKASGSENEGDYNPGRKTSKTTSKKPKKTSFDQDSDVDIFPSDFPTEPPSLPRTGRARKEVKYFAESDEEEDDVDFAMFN
Method in brief: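 Topoisomerase I or II purified from calf thymus, tested in a DNA cleavage assay. Read-out is the minimal inhibitory concentration (μM), meaning the lowest concentration that gives detectable stimulation of DNA cleavage.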

[2] = Cytotoxicity was measured on human mammary adenocarcinoma cells(Calc 18); assay type: functional, cell-based
Method in brief: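 Human mammary adenocarcinoma Calc 18 cells exposed to various drug concentrations for 96 h at 37 °C. Viability read by neutral red staining. IC50 is the concentration giving 50% growth inhibition.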

[3] = tested on: P388 leukemia cells (Mus musculus); test: Cytotoxicity was measured on cultured murine leukemia cells (P388)
[4] = The ratio of the mean survival time of treated animals on the mean survival time of controls multiplied by 100.It is measured at dose of 10 mg/kg; T/C value; assay type: functional
Method in brief: (§1)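 Female BDF1 mice inoculated IP with 10⁶ P388 leukemia cells on day 0, with 10 controls and 6 mice per test group. Compounds given IP as 0.2-mL PBS solutions on days 1, 3 and 7. T/C = mean survival time of treated mice / mean survival time of controls × 100.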

[5] = The ratio of the mean survival time of treated animals on the mean survival time of controls multiplied by 100.It is measured at dose of 5 mg/kg; T/C value; assay type: functional; method in brief: as §1
[6] = The ratio of the mean survival time of treated animals on the mean survival time of controls multiplied by 100.It is measured at dose of 20 mg/kg; T/C value; assay type: functional; method in brief: as §1
P388 [7] = test: (§2) Cytotoxicity was measured on murine leukemia p388; assay type: functional, cell-based; settings: Mus musculus
Method in brief: (§3)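 Cells (P388, or camptothecin-resistant P388 CPT0.3) incubated 96 h at 37 °C with various drug concentrations. Viability read by neutral red staining. IC50 taken as the concentration giving 50% growth inhibition.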

[8] = The ratio of the mean survival time of treated animals on the mean survival time of controls multiplied by 100.It is measured at dose of 100 mg/kg; T/C value; assay type: functional; method in brief: as §1
P388 [9] = test: (§4) Cytotoxicity was measured on murine leukemia p388 CPT 0.3; assay type: functional, cell-based; settings: Mus musculus; method in brief: as §3
P388 [10] = test: as §4; assay type: functional; settings: Mus musculus; method in brief: as §3
P388 [11] = test: as §2; assay type: functional; settings: Mus musculus; method in brief: as §3
[12] = The ratio of the mean survival time of treated animals on the mean survival time of controls multiplied by 100.It is measured at dose of 40 mg/kg; T/C value; assay type: functional; method in brief: as §1

Row | Compound | IC50 (L1210) | MIC [1] | IC50 [2] | further results
1 | COc1cc2ccc3c4cc(OC)c(OC)cc4c(NCCN(C)C)nc3c2cc1OC | > 5000 nM | > 10 µM | 3000 nM | 
2 | COc1ccc2c(ccc3c4ccccc4c(NCCCN(C)C)nc23)c1 | 3400 nM | > 10 µM | 2500 nM | 
3 | COc1ccc2ccc3c4ccccc4c(NCCN(C)C)nc3c2c1 | 2500 nM |  |  | 
4 | CC[C@@]1(O)C(=O)OCc2c1cc1n(c2=O)Cc2cc3ccccc3nc2-1 [CAMPTOTHECIN] |  | > 100 µM |  | IC50 [3]: 15 nM
5 | COc1ccc2c(c1)c(NCCN(C)C)nc1c3ccc(O)cc3ccc21 |  | 10 µM (≈ 3.61 µg/mL) | 1500 nM | 
6 | CN(C)CCNc1nc2c3cc(O)ccc3ccc2c2ccccc12 | 500 nM | 10 µM (≈ 3.31 µg/mL) | 3000 nM | Ratio [4]: 83; Ratio [5]: 92; Ratio [6]: 102
7 | CN(C)CCCNc1nc2c3ccc(O)cc3ccc2c2ccc(O)cc12 | 4500 nM | 10 µM (≈ 3.61 µg/mL) | > 10000 nM | 
8 | COc1cc2c(ccc3c4cc(OC)c(OC)cc4c[n+](C)c23)cc1O.[Cl-] [FAGARONINE] | 2000 nM |  |  | IC50 (P388 [7]): 2000 nM; Ratio [8]: 265; IC50 (P388 [9]): > 10000 nM; IC90 (P388 [10]): > 10000 nM; IC90 (P388 [11]): 6000 nM
9 | CN(C)CCCNc1nc2c3cc(O)ccc3ccc2c2ccccc12 | 3400 nM | > 10 µM | 2500 nM | Ratio [4]: 90; Ratio [5]: 91; Ratio [6]: 73
10 | CN(C)CCNc1nc2c3ccccc3ccc2c2ccccc12 | > 90000 nM |  |  | 
11 | COc1cc2c(NCCN(C)C)nc3c4cc5c(cc4ccc3c2cc1OC)OCO5 | 300 nM | 1 µM (≈ 0.419 µg/mL) | 600 nM | IC50 (P388 [7]): 900 nM; Ratio [4]: 103; Ratio [5]: 99; Ratio [6]: 92; IC50 (P388 [9]): 150 nM; IC90 (P388 [10]): 3500 nM; IC90 (P388 [11]): 3500 nM
12 | COc1ccc2c(ccc3c4ccc(OC)cc4c(NCCCN(C)C)nc23)c1 | 2500 nM | > 10 µM | 3000 nM | 
13 | COc1ccc2c(ccc3c4ccccc4c(NCCN(C)C)nc23)c1 | 3000 nM | 10 µM (≈ 3.45 µg/mL) | 3000 nM | 
14 | CN(C)CCCNc1nc2c3ccc(O)cc3ccc2c2ccccc12 | 2600 nM | > 10 µM | 3000 nM | 
15 | CN(C)CCNc1nc2c3ccc(O)cc3ccc2c2ccccc12 | 500 nM | 1 µM (≈ 0.331 µg/mL) | 1000 nM | Ratio [4]: 138; Ratio [5]: 93; Ratio [6]: 118; Ratio [12]: 101
16 | COc1cc([C@@H]2c3cc4c(cc3[C@@H](O[C@@H]3O[C@@H]5CO[C@@H](C)O[C@H]5[C@H](O)[C@H]3O)[C@H]3COC(=O)[C@H]23)OCO4)cc(OC)c1O |  | 0.1 µM (≈ 0.0589 µg/mL) |  | 
17 | COc1ccc2c(ccc3c4ccc(OC)cc4c(NCCN(C)C)nc23)c1 | 1700 nM | 10 µM (≈ 3.75 µg/mL) | 1500 nM | 
18 | COc1ccc2ccc3c4ccccc4c(NCCCN(C)C)nc3c2c1 | 2600 nM |  |  | 
19 | CN(C)CCNc1nc2c3ccc(O)cc3ccc2c2ccc(O)cc12 | 500 nM | 3 µM (≈ 1.04 µg/mL) | 1000 nM | Ratio [4]: 111; Ratio [5]: 119; Ratio [6]: 111

From ChEMBL document CHEMBL1126908, “Synthesis and evaluation of new 6-amino-substituted benzo[c]phenanthridine derivatives” (J Med Chem, 1993)
